TRPC4 potent: TRPC4 (mouse) allosteric potentiation | Q9QUQ5 | HEK293 TRPC4beta/mu-opioid, DAMGO EC20, Fluo-4 Ca2+ flux; active compounds read high | B-score at 10 µM | hit rate 0.42% among 310,000;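 active = B-score of calcium response area above 5 SD of library B-scores, with initial fluorescence ratio within 5 SD of library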;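 note: B-score of integrated fluorescence ratio over time as area under calcium response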
Target sequence (Q9QUQ5 whole entry, looked up): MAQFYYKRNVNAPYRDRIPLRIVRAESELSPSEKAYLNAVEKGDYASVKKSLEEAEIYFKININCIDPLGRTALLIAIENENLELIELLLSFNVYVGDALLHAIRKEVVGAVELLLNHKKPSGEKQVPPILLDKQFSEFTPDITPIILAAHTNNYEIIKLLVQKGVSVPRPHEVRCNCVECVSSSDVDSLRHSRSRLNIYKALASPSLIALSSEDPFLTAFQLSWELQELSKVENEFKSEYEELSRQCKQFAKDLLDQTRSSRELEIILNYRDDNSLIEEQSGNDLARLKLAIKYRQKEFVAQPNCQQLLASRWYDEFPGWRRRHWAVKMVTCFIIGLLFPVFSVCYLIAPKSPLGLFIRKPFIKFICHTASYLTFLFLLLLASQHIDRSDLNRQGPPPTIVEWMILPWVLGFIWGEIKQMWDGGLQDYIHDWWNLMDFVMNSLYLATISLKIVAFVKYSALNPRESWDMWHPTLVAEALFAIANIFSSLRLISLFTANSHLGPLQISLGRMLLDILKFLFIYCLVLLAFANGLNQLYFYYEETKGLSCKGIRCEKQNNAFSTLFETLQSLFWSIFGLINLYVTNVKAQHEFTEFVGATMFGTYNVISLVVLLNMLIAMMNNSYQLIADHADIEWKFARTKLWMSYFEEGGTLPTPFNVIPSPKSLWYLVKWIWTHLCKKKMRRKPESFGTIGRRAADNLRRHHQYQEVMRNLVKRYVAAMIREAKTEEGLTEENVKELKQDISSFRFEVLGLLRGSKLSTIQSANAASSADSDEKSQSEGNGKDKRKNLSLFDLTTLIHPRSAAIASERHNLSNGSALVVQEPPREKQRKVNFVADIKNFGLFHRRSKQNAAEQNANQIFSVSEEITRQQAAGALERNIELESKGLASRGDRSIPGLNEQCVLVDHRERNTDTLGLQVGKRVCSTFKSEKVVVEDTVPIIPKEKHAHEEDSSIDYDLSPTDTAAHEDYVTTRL
TRPC4 inh: TRPC4 (mouse) channel inhibition; Q9QUQ5; HEK293 TRPC4beta/mu-opioid, DAMGO-evoked Fluo4 calcium flux; active compounds read low; B-score at 10 µM; hit rate 0.39% among 300,000; AID 2247;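 active = B-score over 3 SD under the library average, no early fluorescence shift, positive overall ratio signal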
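Assay system – HEK293 line stably carrying TRPC4beta and mu-opioid receptor · Doses – single dose · Detection – Fluo4 calcium-dye fluorescence, kinetic read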
TRPC6 inhibitor: mouse TRPC6 channel inhibition. HEK293-TRPC6, membrane potential dye, ACh-evoked depolarization; active compounds read low. hit rate 1.1% among 310,000. B-score at 10 µM. Q61143;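 active = B-score under library mean minus 3 SD, initial fluorescence not abnormally high, positive integrated signal ratio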;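 note: B-score derived from integrated fluorescence ratio over the kinetic read; more negative B-score means stronger inhibition of depolarization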
TRPC6 activator: mouse TRPC6 channel activation. Q61143. HEK293-TRPC6 membrane potential dye fluorescence; active compounds read high. B-score at 10 µM. hit rate 0.13% among 310,000. AID 2550;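 active = B-score of the integrated fluorescence ratio above library mean plus 3 SD, and starting fluorescence ratio within library mean plus 5 SD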;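 note: higher score means more depolarization so channel activation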
TRPC4 agonist: opens the mouse TRPC4 cation channel. Q9QUQ5. HEK293 TRPC4beta/mu-opioid, Fluo4 calcium fluorescence; active compounds read high. B-score at 10 µM. hit rate 0.49% among 310,000. AID 2237;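 active = B-score above 5 SD of library B-scores, and initial fluorescence ratio not above library mean plus 5 SD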;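 note: positive B-score marks a calcium rise read as TRPC4 activation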
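System: HEK293 cells stably co-expressing mouse TRPC4beta and mu-opioid receptor; Schedule: Fluo4 dye loading 45 min at room temperature, 110 s recording; Detection: Fluo4 fluorescence, kinetic; Evaluation: B-scored integrated calcium fluorescence ratio; Controls: buffer (low) and maximal DAMGO (high).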
TRPC4 sel inh 2: second check of whether TRPC6 inhibitors also affect mouse TRPC4; HEK293 TRPC4/MOR, membrane potential dye fluorescence; channel activated by saturating DAMGO dose; AID 2776; shares compounds with TRPC6 inhibitor; hit rate 42% among 920; inhibition, % at 10 µM;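 active = compounds whose fluorescence signal differed from control wells by over 3 SD, either direction, in both duplicate plates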
TRPC4 spec: selectivity of TRPC6 inhibitors: effect on mouse TRPC4 | AID 2777 | HEK293 TRPC4/mu-opioid, membrane potential fluorescence | activity change, negative = inhibition, % at 10 µM | shares compounds with TRPC6 inhibitor | hit rate 61% among 920;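 active = rise or fall in signal beyond 3 SD of buffer-only wells in both replicate plates, either sign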;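 note: integrated kinetic ratio of fluorescence range over baseline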
HEK293 MPD ctr 2-1: parental HEK293 nonspecific activity of TRPC6 inhibitors, second screen; shares compounds with TRPC6 inhibitor; parental HEK293 membrane potential dye fluorescence; maximal acetylcholine challenge after compound addition; signal change vs control, % at 10 µM; hit rate 31% among 920;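 active = membrane potential signal moving either way by over 3 SD of the maximum-effect control, in both duplicate plates, meaning non-specific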
HEK293 MPD ctr-1: checks TRPC6 inhibitor effects in parental HEK293 cells; membrane potential signal change, % at 10 µM; parental HEK293 membrane potential dye fluorescence; hit rate 60% among 920; shares compounds with TRPC6 inhibitor;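 active = membrane potential signal shifting up or down by more than 3 SD of buffer-only wells, on both duplicate plates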
HEK293 MPD ctr-2: counter-screen for TRPC6 modulators: effect in parental HEK293 cells; membrane potential dye fluorescence; membrane potential signal change, % at 10 µM; AID 488924; shares compounds with TRPC6 inhibitor; hit rate 51% among 2,400;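 active = membrane potential signal moves up or down beyond 5 SD from buffer-only wells, on both duplicate plates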
HEK293 MPD ctr 2-2: parental HEK293 nonspecific activity of TRPC6 modulators, second screen; shares compounds with TRPC6 inhibitor; membrane potential dye fluorescence; after compound, maximal acetylcholine stimulation; inhibition, % at 10 µM; hit rate 14% among 2,400; AID 488926;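 active = membrane potential signal drops by more than 5 SD from the mean control signal, in both duplicate plates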;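 note: plate controls were acetylcholine ECmax control wells for no effect and buffer only wells for full effect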
TRPC4 ctr mod: mouse TRPC4 off-target activity of TRPC6 modulators | shares compounds with TRPC6 inhibitor | HEK293 TRPC4/mu-opioid, membrane potential fluorescence | percent change from control (negative = decrease, positive = increase), % at 10 µM | hit rate 69% among 2,400 | AID 488927;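 active = membrane potential signal moved up or down beyond 5 SD of buffer control wells, in both duplicate plates, actives on both sides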;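 note: plate controls were assay buffer wells for no effect and DAMGO maximal-effect wells for full effect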
TRPC4/MOR inh 2: mouse TRPC4 off-target activity of TRPC6 modulators, second screen. shares compounds with TRPC6 inhibitor. inhibition, % at 10 µM. HEK293 TRPC4/mu-opioid, membrane potential dye fluorescence; stimulated with maximal-effect DAMGO. hit rate 55% among 2,400;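 active = drop in membrane potential signal beyond 5 SD of the control wells in both duplicate plates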;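 note: TRPC4 counter screen for TRPC6 hits run under conditions tuned for TRPC6 not TRPC4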
TRPC6 block conf: mouse TRPC6 inhibitor confirmation | shares compounds with TRPC6 inhibitor | inhibition, % at 10 µM | hit rate 43% among 3,300 | AID 488960 | HEK293-TRPC6, membrane potential dye, ACh-evoked depolarization;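 active = fluorescence ratio falls more than 5 SD below the full-stimulation control mean, in both duplicate runs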;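 note: integrated fluorescence ratio of peak minus minimum over baseline after agonist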
TRPC6 act confirm: mouse TRPC6 activator confirmation | shares compounds with TRPC6 inhibitor | activation, % at 10 µM | HEK293-TRPC6 membrane potential dye fluorescence, FDSS | hit rate 11% among 2,800;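 active = ratio signal rise beyond 5 SD above unstimulated control wells' mean, seen in both duplicate runs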;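 note: plate controls were buffer EC0 wells for no effect and acetylcholine ECmax response for full effect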
* = called active by the depositor; i = inactive; x = not tested or not shown. Compounds with a hit are over-represented: about 2.3% of the library has one in this group of screens.

SMILES | TRPC4 potent | TRPC4 inh | TRPC6 inhibitor | TRPC6 activator | TRPC4 agonist | HEK293 MPD ctr-2 | HEK293 MPD ctr 2-2 | TRPC4 ctr mod | TRPC4/MOR inh 2 | TRPC6 block conf | TRPC6 act confirm | others
CN(C)CCCN(C(=O)c1ccco1)c1nc(-c2ccc(Cl)cc2)cs1 | i | -6* | -7.29* | i | i | x | x | x | x | i | i | TRPC4 sel inh 2=12.5%*;TRPC4 spec=i;HEK293 MPD ctr 2-1=i;HEK293 MPD ctr-1=-151.5%*
Cc1cccc(-n2nnnc2SCC(=O)Nc2ccc(N3CCN(C)CC3)cc2)c1 | i | i | -5.68* | i | i | i | i | i | 54.0%* | i | i
COc1ccc2nc(C)cc(Nc3ccc(N4CCOCC4)cc3)c2c1 | i | i | i | i | i | x | x | x | x | x | x
CSc1nnc2c3cc(F)ccc3n(C)c2n1 | i | i | i | i | i | x | x | x | x | x | x
Cc1cc2oc3cc(NCCC4CCCN4C)ccc3c(=O)c2cc1C (centres undefined) | i | i | -5.93* | i | i | i | 84.0%* | -11.0%* | 76.5%* | 49.5%* | i
Cc1ccccc1NC(C)C(=O)N/N=C/c1ccccc1OCc1cccc(Br)c1 (centres undefined) | i | i | -5.25* | i | i | i | i | i | i | i | i
CCN(CC)c1ccc(CNc2nc3ccccc3n2CCN2CCCCC2)cc1 | i | i | -5.91* | i | 119* | i | i | 31.5%* | 97.0%* | 51.5%* | i
Cn1cnc(S(=O)(=O)NCc2ccc(Br)cc2)c1 | i | i | i | i | i | x | x | x | x | x | x
Cc1c(C)n(Cc2ccccc2)c2ncnc(NCCN(C)C)c12 | i | i | -7.09* | i | i | x | x | x | x | i | i | TRPC4 sel inh 2=i;TRPC4 spec=-16.6%*;HEK293 MPD ctr 2-1=i;HEK293 MPD ctr-1=-277.0%*
O=C(CN1CCN(C(c2ccccc2)c2ccccc2)CC1)NCc1ccccc1 | i | i | -5.49* | i | i | i | i | i | i | i | i
c1ccc2c3c([nH]c2c1)C1(CCCCC1)NCC3 | i | i | i | i | i | x | x | x | x | x | x
COc1ccccc1CN=C1NC(=O)C(CC(=O)Nc2ccc(C(C)=O)cc2)S1 (centres undefined) | i | i | i | i | i | x | x | x | x | x | x
CCC(C(=O)NC(CC(=O)O)c1ccc(Cl)cc1)c1ccccc1 (centres undefined) | i | i | i | i | i | x | x | x | x | x | x

High-throughput results deposited in PubChem BioAssay by Johns Hopkins Ion Channel Center.
